# Screens deposited in PubChem BioAssay by several laboratories.
# A selection: hits, their analogues and other compounds. The true share with any hit is near 3.5%.
# BB579 growth dn – yeast BB579 growth reduction in restrictive medium; AID 804; 140,000 tested, 0.51% active; S. cerevisiae BB579 growth, OD615, 48 h; inhibition, % at 10 µM;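 active = inhibition above a set limit, 3 SD over the mean compound inhibition, cut at about 44% in these data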
#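 controls = amphotericin B 10 µg/mL, positive | assay system = DeaD yeast strain BB579 | schedule = 48 h compound exposure at 30 °C after 4 h preincubation | detection = OD615 turbidity measurement | medium = restrictive CSMM-D medium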
# RAM inhibit – inhibitors of the yeast RAM network; S. cerevisiae dse1pr::URA3 reporter, 5-FOA growth OD615, 2 d; analog-sensitive cbk1-as2 kinase mutant strain; inhibition, % at 50 µM; 190,000 tested, 1.8% active; AID 868;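 active = inhibition above a set limit, 3 SD over mean compound inhibition, cut at about 8.4% in these data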;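 note: 0% = DMSO-only wells with no growth and 100% = 10 µM 1-NA-PP1 full growth; inhibition rescues growth on 5-FOA so higher OD means more RAM inhibition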
# Efa HMGR inh – inhibitors of class II HMG-CoA reductase from Enterococcus faecalis; inhibition, % at 10 µM; purified E. faecalis HMGR, NADPH absorbance 340 nm kinetic; 190,000 tested, 0.41% active;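 active = inhibition above a set limit, the median over all tested compounds plus 3 SD, cut at about 9.5% in these data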;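 note: enzyme runs in reverse so mevalonate oxidation gives rising NADPH absorbance; 0% = complete reaction with DMSO and 100% = background rate lacking mevalonate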
# MT stabilize HCS – microtubule stabilizers in HeLa cells. % tubulin-high responders, % at 10 µM. 200,000 tested, 0.83% active. AID 2205. HeLa tubulin immunostaining HCS, 24 h; share of cells brighter than vehicle mean+2SD;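 active = plate Z-score above 3 for both tubulin-high and condensed-nucleus cell shares, with cell loss under 80%, at 10 µM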;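 note: anti alpha tubulin signal scored within the nucleus-defined area of each cell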
# Yeast life ext – extends the lifespan of yeast; S. cerevisiae growth with nicotinamide, OD615; deaD strain in restrictive glucose medium; inhibition of the nicotinamide effect, % at 10 µM; 130,000 tested, 0.68% active; AID 775;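 active = inhibition above a set limit, placed 3 SD over the median of all compounds, cut at about 26% in these data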;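 note: 0% = nicotinamide-treated wells and 100% = cells grown without nicotinamide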
#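 System: DeaD-strain S. cerevisiae / Buffer or medium: CSMM-D, restrictive glucose (dextrose) synthetic minimal medium / Probe or stimulus: nicotinamide, 1.5 mM, co-present with compound / Compound: one concentration, 10 µM, DMSO 0.25% / Incubation: 48 h compound exposure at 30 °C, humidified / Technique: optical density (absorbance) at 615 nm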
# bCat nuc transl – beta-catenin nuclear translocation modulation; AID 1665; HeLa beta-catenin nuclear translocation, immunofluorescence imaging; nuclear translocation activity, % at 5 µM; 190,000 tested, 0.3% active;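 active = nuclear translocation activity above 50% at 5 µM, with a well cell count of 50 or more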;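 note: per-cell ratio of nuclear to cytoplasmic median beta-catenin stain intensity; plate controls were DMSO negative control for no effect and GSK-3 inhibitor IX positive control for full effect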
#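 Read-out: Nuclear/cytoplasmic beta-catenin signal ratio, % activation | Assay system: Human HeLa cell line | Times: 24 h compound exposure at 37°C, 5% CO2 | Signal: Fluorescence imaging of beta-catenin antibody stain plus DAPI | Dosing: 5 µM primary, 0.02–20 µM confirmation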
# * hit, by the source's call; . = no result shown.
SMILES,BB579 growth dn,RAM inhibit,Efa HMGR inh,MT stabilize HCS,Yeast life ext,bCat nuc transl
O=C(NC(=S)NNC(=O)c1ccc(Cl)cc1Cl)c1cccnc1,-6,-1,-3,3,44*,7
CCOC(=O)C(=CNc1ccc(Oc2cncc(Cl)c2)nc1)C(=O)OCC,.,.,.,.,.,0
COc1cc(C2=NC(CO)(CO)CO2)cc(OC)c1OC,.,0,-7,2,.,-1
COc1ccc(OC)c(NC(=O)C(C)Oc2ccc(Br)cc2)c1 (stereo not drawn),.,3,-3,5,.,1
Cc1cccc(C)c1OCC(=O)Nc1ccc(N2CCOCC2)cc1,.,2,1,3,.,2
COc1cccc(-c2csc(N3CCN(C(=O)Nc4ccc(Cl)cc4)CC3)n2)c1,.,3,9.9*,1,.,-1
CNC(=S)N/N=C1\CC(c2ccccc2)Oc2ccccc21 (stereo not drawn),.,6,-5,2,.,0
O=C1N=C(N2CCOCC2)S/C1=C/c1ccc(-c2ccc(F)cc2)o1,.,3,-2,2,.,-1
Cc1cc([N+](=O)[O-])nn1CCCC(=O)NCc1ccc(F)cc1,.,1,-5,2,.,3
N#Cc1c2c(c(-c3ccccc3Cl)[nH]c1=S)CCCC2,.,0,24*,1,.,-6
N#CC1=C(SCC(=O)c2ccc(Br)cc2)NC2=C(C(=O)CCC2)C1c1ccco1 (stereo not drawn),-41,5,-2,32*,-1,47
Cc1ccc(Nc2ccc(C(N)=O)cc2[N+](=O)[O-])cc1C,-36,4,-2,3,-3,0
CC1=Nc2nc(N3CCCCC3)c(C#N)c3c4c(nc(c23)N1)N(c1ccc(C(C)C)cc1)C(=O)C4,-48,9.3*,-2,4,5,2
Cc1cccc(OC(C)C(=O)N/N=C\c2ccncc2)c1 (stereo not drawn),.,1,-3,2,.,3
O=C(NCC(O)CN1CCOCC1)c1ccc([N+](=O)[O-])cc1 (stereo not drawn),.,0,-2,1,.,1
COc1ccc(Cc2noc(CN(C)CC3(N4CCOCC4)CCCCC3)n2)cc1OC,.,0,2,3,.,-2
CC(C)C(NC(=O)C12CC3CC(CC(C3)C1)C2)C(=O)N/N=C/C1=C(N2CCOCC2)C(=C\c2cccc([N+](=O)[O-])c2)/CC1 (stereo not drawn),-29,9.6*,5,2,1,3
O=C1OCC(CO)(CO)N=C1NNc1cc(Cl)ccc1Cl,64*,-1,3,2,-15,0
CS(=O)(=O)N1CCN(C(=O)c2c(F)cccc2F)CC1,23,1,-3,4,-22,-1
COC(=O)c1ccc(NC(=O)C(OC)c2ccccc2)cc1 (stereo not drawn),.,0,2,9,.,1
C=CCOC(=O)C1=C(C)NC(SC)=C(C#N)C1c1cccs1 (stereo not drawn),-55,2,0,38*,-18,39
COCCCNC(=O)c1c(N)n(/N=C/c2cccs2)c2nc3ccccc3nc12,-48,8.7*,-3,3,-12,2
O=C(Nc1cccc(N=Cc2cc(Br)cc(Br)c2O)c1)c1ccco1,100*,-1,-5,6,-10,-1
CCOc1cc(S(=O)(=O)N2CC=C(c3ccc(F)cc3)CC2)c(OCC)cc1-n1cnnn1,-71,6,0,45*,-2,1
CC(=O)Oc1cc2c(cc1Cl)C(c1cccs1)CC1(CC(C)(C)NC(=S)N1)O2 (stereo not drawn),.,5,1,3,.,1
SMILES,BB579 growth dn,RAM inhibit,Efa HMGR inh,MT stabilize HCS,Yeast life ext,bCat nuc transl
CCCCn1ccnc1C(=O)c1cc(S(=O)(=O)N2CCOCC2)ccc1C,-33,1,-7,1,-3,.
COc1cc(-c2nnc(COc3ccc4ccccc4c3)o2)cc(OC)c1OC,-37,9.4*,2,2,-8,-1
Cc1ccc(-c2cc(C(=O)N/N=C/c3c(C)nn(-c4ccccc4)c3C)[nH]n2)cc1,-22,0,0,4,-19,102*
COc1ccc(C(=O)N/C(=C\c2cccc3ccccc23)C(=O)NCCc2c[nH]c3ccccc23)cc1OC,-76,8.8*,2,3,-3,.
Fc1ccc2nc(Nc3nc4cc5c(cc4s3)OCCO5)sc2c1,-41,5,-4,4,-2,-8
CC(C)OCCCn1c(-c2ccc(Br)cc2)c[nH]c1=S,.,1,5,4,.,0
CCOC(=O)c1c(C)[nH]c(C(=O)C(C)Cl)c1C (stereo not drawn),.,0,9.8*,5,.,1
CCOC(=O)C1[C@H]2C(=O)N(CCCOC)C[C@]23C=C[C@H]1O3 (stereo partly drawn),-27,1,-3,6,3,-1
S=C(NCc1ccc(Cl)cc1Cl)NC1CCCCC1,71*,8,-4,2,4,.
COc1ccc(N(CC(=O)Nc2cc(C)cc(C)c2)S(=O)(=O)c2ccccc2[N+](=O)[O-])c(OC)c1,.,4,9.9*,3,.,-2
CC(=O)c1ccc(NC(=O)C(Cc2ccccc2)n2cccc2)cc1 (stereo not drawn),.,.,.,.,.,0
C=CCn1c(SCc2nc3ccccc3c(=O)[nH]2)nc2ccccc2c1=O,-44,1,-7,3,-5,3
CCOC(=O)C1C(=O)C=C(Nc2ccccc2F)CC1c1ccccc1 (stereo not drawn),-40,1,0,2,3,2
Cc1ccc(Cl)cc1NC(=O)c1cc2ccccc2cc1O,.,.,.,.,.,-2
O=C(Nc1ccccc1)Nc1ccc2ocnc2c1,.,0,18*,4,.,0
Cc1ccc(OCCn2c(CCCO)nc3ccccc32)cc1,19,1,-10,1,-12,-1
CCOC(=O)c1ccccc1NS(=O)(=O)c1ccc(S(=O)(=O)N2CCCC2)cc1,-32,10*,-2,4,2,-1
COc1ccc(/C=N/NC(N)=S)cc1OC(=O)c1cccc2ccccc12,-33,5,-2,35*,-9,.
CCc1ccc(N(CC(=O)NC2CCCC2)S(=O)(=O)c2c(C)noc2C)cc1,-99,9.0*,0,7,0,-5
CC1=NN(S(=O)(=O)c2ccc(C)cc2)C(=O)c2ccccc2O1,.,.,.,.,.,-1
Cc1ccc(N=Nc2ccc(O)c3ncccc23)cc1,55*,3,2,3,0,-4
CN(c1nc(-c2ccc(Br)cc2)cs1)C1CCS(=O)(=O)C1 (stereo not drawn),.,0,-7,5,.,-3
O=C(O)c1ccccc1C(=O)N1CCN(c2cccc(Cl)c2)CC1,-12,1,0,4,3,-1
Cc1cc(NC(=O)CSc2nc(C(C)(C)C)nc3ccccc23)no1,.,6,-7,14*,.,11
Cc1ccc2nc(SCc3cccc([N+](=O)[O-])c3)nc(C)c2c1,-27,11*,-2,3,3,0
Cc1ccc2occ(C(c3nnnn3Cc3ccccc3)N3CCOCC3)c(=O)c2c1 (stereo not drawn),-42,2,-5,2,26*,0
C=C(C)C(=O)Nc1cccc(C2=NOC3(C2)C[C@H](C(N)=O)N(C(=O)COc2ccc(Cl)cc2)C3)c1 (stereo partly drawn),.,.,.,.,.,0
